28 compounds from ChEMBL document CHEMBL3091406, “Design and synthesis of novel antimicrobials with activity against Gram-positive bacteria and mycobacterial species, including M. tuberculosis” (2013) can be followed below.

The structures appear in SMILES notation. Converted amounts (≈) assume the structure as drawn.

Holding throughout (type): functional
For one experiment, the system named is Escherichia coli. Briefly: Antibacterial activity against Escherichia coli […] by CLSI method.
The test system of the next experiment is Bacillus cereus. Put plainly: Antibacterial activity against Bacillus cereus by CLSI method.
The test system of experiment [1] is Mycolicibacterium smegmatis. Put plainly: Antimycobacterial activity against Mycobacterium smegmatis.
Another experiment deals with Staphylococcus aureus. Briefly: Antibacterial activity against Staphylococcus aureus ATCC 29213 by CLSI method.
Experiment [2] deals with Mycolicibacterium fortuitum. Briefly: Antimycobacterial activity against Mycobacterium fortuitum. The method, boiled down: (§1)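 MIC in Middlebrook 7H9 broth with 10% OADC; strains from University of Wisconsin-La Crosse culture collection; rifampin as positive control; reported MIC is compiled from geometric means of three separate runs.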
Experiment [3] has as its system Mycolicibacterium smegmatis. Put plainly: Ratio of rifampin MIC to compound MIC for Mycobacterium smegmatis.
Experiment [4] relates to Mycobacterium tuberculosis. Briefly: Ratio of ethambutol MIC to compound MIC for Mycobacterium tuberculosis H37Rv after 7 days by BacTiter-Glo method.
Experiment [5] relates to Mycobacterium tuberculosis. Briefly: Antimycobacterial activity against Mycobacterium tuberculosis H37Rv after 7 days by BacTiter-Glo method. The note with it: 168 h. The method, boiled down: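 Strain H37Rv in 384-well plates, Middlebrook 7H12 broth with palmitate and 0.5% BSA; compounds diluted in medium to 2× final concentration; inoculum 1-2 × 10⁵ CFU/mL; amikacin positive control on every plate; 7 days at 37 °C, ~95% humidity; compound autofluorescence pre-read (ex 535/em 590 nm); BacTiter-Glo reagent added, 20 min room temperature, luminescence read.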

The test system of a further experiment is Mycobacterium avium. Briefly: Antimycobacterial activity against Mycobacterium avium. The method, boiled down:
as §1

Experiment [6] concerns Mycobacterium intracellulare. Put plainly: Antimycobacterial activity against Mycobacterium intracellulare. Put shortly: as §1
The next experiment concerns Mycobacteroides chelonae. Briefly: Antimycobacterial activity against Mycobacterium chelonae. Put shortly: as §1
The subject of another experiment is Mycobacterium kansasii. Put plainly: Antimycobacterial activity against Mycobacterium kansasii. Put shortly: as §1

With `CCOC(=O)/C=C\Sc1ccc(C(C)(C)C)cc1`, the minimal inhibitory concentration (MIC) in the experiment with Escherichia coli was greater than 128 µg/mL; in the experiment with Bacillus cereus, greater than 128 µg/mL; in [1], 16 µg/mL (≈ 60.5 µM); in the experiment with Staphylococcus aureus, greater than 128 µg/mL.

As to `CC(C)(C)c1ccc(C(=O)/C=C/C(=O)O)cc1`, the MIC in experiment [2] is greater than 125 µg/mL; with Escherichia coli it was greater than 128 µg/mL; in experiment [1], greater than 128 µg/mL; against Staphylococcus aureus, 32 µg/mL (≈ 138 µM).

On to `CC(C)(C)c1ccc(S/C=C\C(=O)NC2CC2)cc1`, for which the MIC (in the experiment with Escherichia coli; in the experiment with Bacillus cereus; in experiment [1]; in the experiment with Staphylococcus aureus) was greater than 128 µg/mL throughout.

Turning to `CCOC(=O)/C=C\C(=O)c1ccc(C(C)(C)C)cc1`, the results for the Ratio in experiment [3] and in experiment [4] were 8 and 1.5, respectively. Further, the MIC in [5] came out at 0.8 µg/mL (≈ 3.07 µM); in the experiment on Mycobacterium avium it was 32 µg/mL (≈ 123 µM); in experiment [6], 8 µg/mL (≈ 30.7 µM); in the experiment on Mycobacteroides chelonae it was 16 µg/mL (≈ 61.5 µM); in the experiment with Mycobacterium kansasii it was 64 µg/mL (≈ 246 µM); in experiment [2] it was 8 µg/mL (≈ 30.7 µM). The MIC in the experiment on Escherichia coli is greater than 128 µg/mL; against Bacillus cereus it was 8 µg/mL (≈ 30.7 µM); in [1] it was 8 µg/mL (≈ 30.7 µM); in the experiment with Staphylococcus aureus, 4 µg/mL (≈ 15.4 µM).

For the compound `CCOC(=O)/C=C/C(=O)c1ccc(C(C)(C)C)cc1`, the Ratio is 8 in experiment [3] and 1.5 in experiment [4]. For the same compound, the MIC came to 0.8 µg/mL (≈ 3.07 µM) in experiment [5]; 16 µg/mL (≈ 61.5 µM) against Mycobacterium avium; 4 µg/mL (≈ 15.4 µM) in experiment [6]; 8 µg/mL (≈ 30.7 µM) in the experiment with Mycobacteroides chelonae; 32 µg/mL (≈ 123 µM) against Mycobacterium kansasii; 4 µg/mL (≈ 15.4 µM) in experiment [2]. Also, the MIC against Escherichia coli is greater than 128 µg/mL; against Bacillus cereus it was 4 µg/mL (≈ 15.4 µM); in experiment [1], 8 µg/mL (≈ 30.7 µM); in the experiment on Staphylococcus aureus it was 2 µg/mL (≈ 7.68 µM).

As to `CCOC(=O)CCC(=O)c1ccc(C(C)(C)C)cc1`, the MIC (with Mycobacterium avium; in experiment [6]; against Mycobacteroides chelonae; in the experiment on Mycobacterium kansasii; in experiment [2]; in the experiment with Escherichia coli) was greater than 128 µg/mL throughout. Also, the MIC (in [1]; in the experiment on Staphylococcus aureus) was greater than 128 µg/mL each time.

Turning to `CCOC(=O)CCCc1ccc(C(C)(C)C)cc1`, the MIC in the experiment on Mycobacterium avium is greater than 128 µg/mL; in experiment [6] it was greater than 128 µg/mL; in the experiment on Mycobacteroides chelonae, 32 µg/mL (≈ 129 µM); in the experiment with Mycobacterium kansasii, 128 µg/mL (≈ 515 µM); in experiment [2] it was 32 µg/mL (≈ 129 µM); in the experiment on Escherichia coli, greater than 128 µg/mL. Further, the minimum inhibitory concentration (MIC) is 64 µg/mL (≈ 258 µM) in [1] and greater than 128 µg/mL in the experiment with Staphylococcus aureus.

For the compound `CC(C)=CCOC(=O)/C=C/C(=O)c1ccc(C(C)(C)C)cc1`, the MIC is greater than 128 µg/mL in the experiment on Mycobacterium avium; greater than 128 µg/mL in [6]; 32 µg/mL (≈ 107 µM) in the experiment on Mycobacteroides chelonae; greater than 128 µg/mL in the experiment with Mycobacterium kansasii; 64 µg/mL (≈ 213 µM) in [2]; greater than 128 µg/mL in the experiment with Escherichia coli. Besides, the MIC in experiment [1] was greater than 128 µg/mL; against Staphylococcus aureus, 0.5 µg/mL (≈ 1.66 µM).

In the case of `CCOC(=O)/C=C/Cc1ccc(C(C)(C)C)cc1`, the MIC (with Mycobacterium avium; in [6]; against Mycobacteroides chelonae; in the experiment on Mycobacterium kansasii; in [2]; in the experiment with Escherichia coli) was greater than 128 µg/mL throughout. For the same compound, the MIC was greater than 128 µg/mL in experiment [1] and 16 µg/mL (≈ 64.9 µM) in the experiment with Staphylococcus aureus.

In the case of `CCOC(=O)c1ccccc1C(=O)c1ccc(C(C)(C)C)cc1`, the MIC (against Mycobacterium avium; in experiment [6]; against Mycobacteroides chelonae; against Mycobacterium kansasii; in experiment [2]; against Escherichia coli) was greater than 128 µg/mL throughout. For the same compound, the minimum inhibitory concentration (MIC) (in experiment [1]; with Staphylococcus aureus) was greater than 128 µg/mL in each case.

With `CCOC(=O)/C=C\C(=O)c1cc2ccccc2s1`, the Ratio in experiment [3] was found to be 16; in experiment [4], 3. Also, the minimum inhibitory concentration (MIC) in experiment [5] was found to be 0.4 µg/mL (≈ 1.54 µM); in the experiment on Mycobacterium avium, 16 µg/mL (≈ 61.5 µM); in experiment [6] it was 4 µg/mL (≈ 15.4 µM); against Mycobacteroides chelonae, 8 µg/mL (≈ 30.7 µM); with Mycobacterium kansasii, 8 µg/mL (≈ 30.7 µM); in experiment [2], 16 µg/mL (≈ 61.5 µM). Moreover, the values for the MIC (in the experiment with Escherichia coli; in experiment [1]; against Staphylococcus aureus) were 128 µg/mL (≈ 492 µM), 4 µg/mL (≈ 15.4 µM) and 1 µg/mL (≈ 3.84 µM), respectively.

For the compound `CCOC(=O)CCSc1ccc(C(C)(C)C)cc1`, the minimal inhibitory concentration (MIC) (against Mycobacterium avium; in experiment [6]; in the experiment with Mycobacteroides chelonae; in the experiment with Mycobacterium kansasii; in experiment [2]; against Escherichia coli) was greater than 128 µg/mL each time. Besides, the minimal inhibitory concentration (MIC) (against Bacillus cereus; in experiment [1]; with Staphylococcus aureus) was greater than 128 µg/mL each time.

Consider `CCOC(=O)C#CC(=O)c1ccc(C(C)(C)C)cc1`, for which the MIC (against Mycobacterium avium; in [6]; in the experiment with Mycobacteroides chelonae; in the experiment on Mycobacterium kansasii; in experiment [2]; against Escherichia coli) was greater than 128 µg/mL throughout. Further, the MIC (with Bacillus cereus; in experiment [1]; with Staphylococcus aureus) was greater than 128 µg/mL in each case.

As for `CCOC(=O)[C@@H]1C[C@H]1C(=O)c1ccc(C(C)(C)C)cc1`, the minimal inhibitory concentration (MIC) in [2] was 64 µg/mL (≈ 233 µM); against Escherichia coli it was greater than 128 µg/mL; in [1] it was 16 µg/mL (≈ 58.3 µM); with Staphylococcus aureus it was 64 µg/mL (≈ 233 µM).

Turning to `CCOC(=O)[C@@H]1O[C@H]1C(=O)c1ccc(C(C)(C)C)cc1`, the MIC is greater than 128 µg/mL in experiment [2], greater than 128 µg/mL against Escherichia coli, 128 µg/mL (≈ 463 µM) in experiment [1] and 32 µg/mL (≈ 116 µM) in the experiment with Staphylococcus aureus.

As for `CC(C)(C)c1ccc(S/C=C\C(=O)O)cc1`, the minimum inhibitory concentration (MIC) is greater than 128 µg/mL against Escherichia coli, 128 µg/mL (≈ 542 µM) in the experiment on Bacillus cereus, greater than 128 µg/mL in experiment [1] and greater than 128 µg/mL against Staphylococcus aureus.

Take `O=C(O)/C=C\Sc1nc2ccccc2s1`: the minimum inhibitory concentration (MIC) (against Escherichia coli; against Bacillus cereus; in experiment [1]; in the experiment with Staphylococcus aureus) was greater than 128 µg/mL in each case.

`CC(C)(C)c1ccc(S/C=C\C(=O)OCC2CC2)cc1`: the MIC against Escherichia coli is greater than 128 µg/mL; with Bacillus cereus it was 128 µg/mL (≈ 441 µM); in experiment [1], 16 µg/mL (≈ 55.1 µM); with Staphylococcus aureus it was greater than 128 µg/mL.

For `CC(C)N(C(=O)/C=C\Sc1nc2ccccc2s1)C(C)C`, the minimal inhibitory concentration (MIC) (in the experiment with Escherichia coli; in the experiment with Bacillus cereus; in experiment [1]; against Staphylococcus aureus) was greater than 128 µg/mL throughout.

With `CC(C)(C)c1ccc(S/C=C\C(=O)Nc2ccccc2)cc1`, the MIC (in the experiment on Escherichia coli; in the experiment on Bacillus cereus; in experiment [1]; against Staphylococcus aureus) was greater than 128 µg/mL throughout.

In the case of `CN(C(=O)/C=C\Sc1ccc(C(C)(C)C)cc1)c1ccccc1`, the MIC in the experiment with Escherichia coli is greater than 128 µg/mL; in the experiment on Bacillus cereus, greater than 128 µg/mL; in [1] it was 32 µg/mL (≈ 98.3 µM); with Staphylococcus aureus, greater than 128 µg/mL.

For the compound `CNC(=O)/C=C\Sc1ccc(C(C)(C)C)cc1`, the minimum inhibitory concentration (MIC) is greater than 128 µg/mL in the experiment with Escherichia coli, 128 µg/mL (≈ 513 µM) in the experiment with Bacillus cereus, greater than 128 µg/mL in experiment [1] and greater than 128 µg/mL in the experiment on Staphylococcus aureus.

As to `CN(C)C(=O)/C=C\Sc1ccc(C(C)(C)C)cc1`, the minimal inhibitory concentration (MIC) in the experiment with Escherichia coli is greater than 128 µg/mL; in the experiment with Bacillus cereus, 16 µg/mL (≈ 60.7 µM); in experiment [1], 64 µg/mL (≈ 243 µM); against Staphylococcus aureus, greater than 128 µg/mL.

As to `CC(C)N(C(=O)/C=C\Sc1ccc(C(C)(C)C)cc1)C(C)C`, the MIC in the experiment with Escherichia coli was greater than 128 µg/mL; with Bacillus cereus, greater than 128 µg/mL; in experiment [1], 64 µg/mL (≈ 200 µM); in the experiment with Staphylococcus aureus it was greater than 128 µg/mL.

Turning to `CC[C@@H](CO)NCCN[C@@H](CC)CO` [ETHAMBUTOL], the minimum inhibitory concentration (MIC) in [5] amounted to 1.2 µg/mL (≈ 5.87 µM).

With `NNC(=O)c1ccncc1` [ISONIAZID], the lowest concentration to inhibit growth in experiment [5] (MIC) was 0.25 µg/mL (≈ 1.82 µM).

Regarding `CO[C@H]1/C=C/O[C@@]2(C)Oc3c(C)c(O)c4c(O)c(c(/C=N/N5CCN(C)CC5)c(O)c4c3C2=O)NC(=O)/C(C)=C\C=C\[C@H](C)[C@H](O)[C@@H](C)[C@@H](O)[C@@H](C)[C@H](OC(C)=O)[C@@H]1C` [RIFAMPIN], the MIC is less than 0.03 µg/mL in experiment [5]; 2 µg/mL (≈ 2.43 µM) against Mycobacterium avium; 1 µg/mL (≈ 1.22 µM) in experiment [6]; 32 µg/mL (≈ 38.9 µM) against Mycobacteroides chelonae; 0.5 µg/mL (≈ 0.608 µM) with Mycobacterium kansasii; 32 µg/mL (≈ 38.9 µM) in [2]. In experiment [1], this compound displayed an MIC of 64 µg/mL (≈ 77.8 µM).

In the case of `CN(C)[C@@H]1C(O)=C(C(N)=O)C(=O)[C@@]2(O)C(O)=C3C(=O)c4c(O)cccc4[C@@](C)(O)[C@H]3C[C@@H]12` [TETRACYCLINE], the minimum inhibitory concentration (MIC) against Escherichia coli stood at 1 µg/mL (≈ 2.25 µM); against Staphylococcus aureus, 0.25 µg/mL (≈ 0.563 µM).

As usually defined, the MIC is the least concentration at which growth counts as inhibited.
